Hits are enriched below; roughly 2% of the tested compounds scored in any of these assays.
CHRM5 antagonist – blocks acetylcholine activation of human M5 receptor. AID 624040. 360,000 tested, 0.59% active. P08912. inhibition, % at 3 µM. CHO-hM5 cells, Fluo-8 calcium fluorescence, ACh EC80;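 active = inhibition above a per-plate cutoff, the mean of that plate's test compounds plus 3 SD, cut at about 27% in these data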
Target sequence (P08912 whole entry, looked up): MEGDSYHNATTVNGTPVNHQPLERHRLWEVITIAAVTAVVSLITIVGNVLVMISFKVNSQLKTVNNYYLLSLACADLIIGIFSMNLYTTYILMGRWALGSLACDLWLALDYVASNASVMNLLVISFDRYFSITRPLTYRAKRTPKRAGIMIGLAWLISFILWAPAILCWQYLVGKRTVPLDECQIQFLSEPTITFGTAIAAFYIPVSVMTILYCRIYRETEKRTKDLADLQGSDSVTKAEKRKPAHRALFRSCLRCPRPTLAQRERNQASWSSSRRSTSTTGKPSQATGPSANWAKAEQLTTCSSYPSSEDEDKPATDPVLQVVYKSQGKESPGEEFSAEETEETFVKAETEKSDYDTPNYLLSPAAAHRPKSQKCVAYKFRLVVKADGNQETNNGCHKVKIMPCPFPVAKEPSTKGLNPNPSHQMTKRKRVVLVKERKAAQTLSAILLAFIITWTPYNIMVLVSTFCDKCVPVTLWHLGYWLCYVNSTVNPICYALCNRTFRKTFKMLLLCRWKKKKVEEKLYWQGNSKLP
CHRM1 agonist – human M1 muscarinic receptor agonism; P11229; CHO-K1 hM1, Fluo-8 calcium fluorescence, agonist mode; 0% DMSO, 100% acetylcholine EC100; activation, % at 3 µM; 360,000 tested, 0.33% active;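 active = activation above the run's mean compound activation plus 3 SD, cut at about 16% in these data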;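 also: peak over basal fluorescence ratio within a 140 s kinetic read after compound addition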
M1 PAM – potentiates human M1 receptor response to acetylcholine. activation, % at 3 µM. CHO-K1 hM1, Fluo-8 calcium fluorescence, ACh EC20; 0% = ACh EC20, 100% = maximal ACh. 360,000 tested, 0.088% active. AID 588819. P11229; in the data active = activation above about 19%, passing the limit was not always enough
CHRM1 antagonist – human CHRM1 antagonism. 360,000 tested, 1.3% active. inhibition, % at 3 µM. P11229. AID 588852. CHO-K1 hM1, Fluo-8 calcium fluorescence, ACh EC80 antagonist;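 active = percent inhibition above its own plate's cutoff, namely the mean of that plate's compound wells plus 3 SD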;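 also: peak over basal fluorescence ratio during 140 s after agonist addition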
M5 ag – CHRM5 agonism in calcium assay; CHO-K1 hM5 cells, Fluo-8 calcium fluorescence; 0% DMSO wells, 100% maximal acetylcholine response; activation, % at 3 µM; 360,000 tested, 0.19% active; P08912;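 active = activation above the run's mean over test compounds plus 3 SD, cut at about 23% in these data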;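 also: signal is peak over basal fluorescence ratio across the kinetic read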
CHRM5 PAM – CHRM5 positive allosteric modulation. 360,000 tested, 0.3% active. activation, % at 3 µM. CHO-K1 hM5, Fluo-8 calcium, ACh EC20 PAM; 0% = ACh EC20, 100% = ACh EC100;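 active = activation above the run cutoff, the mean activation of all test compounds plus 3 SD, cut at about 18% in these data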
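Replicates: One well per compound, no replicates | System: Human M5 receptor in CHO-K1 cells | Benchmarks: Low control EC20 acetylcholine (0%), high control EC100 acetylcholine (100%) | Probe or stimulus: Acetylcholine, EC20 level | Times: Fluo-8 loading 80 min at 37 °C plus 30 min room temperature | Signal: Intracellular calcium via Fluo-8 fluorescence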
A number is an active result; - = inactive; . = no result shown.

SMILES	CHRM5 antagonist	CHRM1 agonist	M1 PAM	CHRM1 antagonist	M5 ag	CHRM5 PAM
O=C(COC(=O)/C=C/c1ccc(Cl)cc1Cl)NCCC1=CCCCC1	-	-	-	-	-	27
O=[N+]([O-])c1ccc(C[n+]2ccccc2)cc1	-	-	-	-	-	-
O=C(/C=C1\NC2(CCCC2)Cc2ccccc21)C(=O)N/N=C/c1ccc(O)c(O)c1	-	17	-	-	-	-
CCCCC[C@H](C)N1C[C@@H](COCc2ccccc2)Oc2cc(N3CCC[C@H]3C(N)=O)ccc2S1(=O)=O	-	.	.	.	-	-
CN(C)C(=O)CSc1nnc2sc3ccccc3n12	-	-	-	-	-	-
OCCNc1ncnc2c1cnn2Cc1ccccc1	-	-	-	-	-	-
COc1cccc2sc(Nc3nc(-c4ccccn4)cs3)nc12	30	-	-	-	-	-
CCS(=O)(=O)N1CCC2(CC1)OCCN2S(=O)(=O)c1ccccc1	-	-	-	-	-	-
O=C1COC(c2ccccc2O)=NN1CCCl	-	-	-	-	-	-
NCCCC(=O)N1c2ccccc2Sc2ccccc21	67	-	-	94	-	-
Cc1cccc[n+]1CC(=O)Nc1ccc([N+](=O)[O-])cc1Cl	-	-	-	36	-	-
COc1cc(C=O)ccc1OCC(=O)N1CCCC1	-	-	-	-	-	20
C[C@H]1CN(CCc2ccccc2)C(=O)[C@@H]1CC(=O)Nc1ccccc1	-	-	-	-	-	-
CCOC(=O)C1CCCN(CC(=O)Nc2cccc(C(C)=O)c2)C1 (centres undefined)	-	-	-	-	-	-
COc1cccc(Cn2c(C(C)n3c(C)nc4ccccc43)nc3ccccc32)c1 (centres undefined)	-	.	.	.	-	-
CN(Cc1ccc(F)cc1)C(=O)C(Cc1ccccc1)NC(=O)c1ccccc1 (centres undefined)	-	-	-	-	-	-
CCOC(=O)[C@]12CCCC=C1N(Cc1cccc3ccccc13)C(=O)[C@H](CC(=O)NCCCN1CCCC1=O)C2	-	.	.	.	-	-
C=CCC(NC(=O)c1ccc(C#N)cc1)C(=O)NCCC (centres undefined)	-	-	-	-	-	18.9
COC1=CC(=O)OC(c2cccc([N+](=O)[O-])c2)C1 (centres undefined)	-	.	.	.	-	-
CCN1CCN(c2ccc(NC(=O)c3ccc(Cl)c(N4CCCC4=O)c3)cc2)CC1	-	-	-	23	-	-
CN(Cc1ccc2ccccc2c1)C(=O)c1ccc(C(F)(F)F)cc1	27.3	-	-	-	-	-
Cn1nc(C(C)(C)C)cc1C(=O)N1CCCCC1c1cc(C(=O)Nc2ccc(F)c(Cl)c2)no1 (centres undefined)	-	-	-	-	-	-
Cc1nc(NS(=O)(=O)c2ccccc2)sc1NC(=O)OCCN(C)C	-	-	-	-	27	-
Clc1ccccc1-c1ccc2nccn2c1	-	-	-	-	-	-
O=C(O)CSC1c2ccccc2C(=O)N1c1ccccc1 (centres undefined)	-	-	-	-	-	37
SMILES	CHRM5 antagonist	CHRM1 agonist	M1 PAM	CHRM1 antagonist	M5 ag	CHRM5 PAM
Cn1c(=O)[nH]c(=O)c2c1nc(N1CCN(Cc3ccccc3)CC1)n2CCSc1ncccn1	-	-	-	33.0	-	-
CCOC(=O)c1cnc2ccc(OCC)cc2c1N1CCN(C)CC1	-	-	-	-	-	-
CCCCCCCCCCCCCCCC[N+](C)(C)CC	77	-	-	90	-	-
CC1CCN(C(=O)CN(CCc2ccccc2)S(C)(=O)=O)CC1	-	-	-	-	-	-
O=C(Nc1ccc(OCC(F)(F)C(F)F)c(C(F)(F)F)c1)c1ccccc1	-	-	-	-	-	-
Cc1ccoc1C(=O)N1CCCC(CO)(Cc2ccc(F)cc2)C1 (centres undefined)	-	-	-	-	-	-
CC(=O)NN1C(=O)/C(=C\c2ccc(O)cc2)SC1=S	-	-	-	-	-	-
CC1=C(SCc2ccccc2)C(=O)c2ccccc2C1=O	-	-	-	-	-	-
COc1ccc(CNc2ncnc3c2[nH]c2ccccc23)cc1	-	-	-	37	-	-
CCOC(=O)[C@]12CCCC=C1N(Cc1cccc3ccccc13)C(=O)[C@H](CC(=O)NCCc1ccccc1OC)C2	-	.	.	.	-	-
c1ccc(Nc2nc(-c3ccccn3)cs2)cc1	-	-	-	-	-	-
CCOC(=O)C1C(=O)CC(C)(O)C(C(=O)OCC)C1c1ccc(N(CC)CC)cc1 (centres undefined)	-	-	-	-	-	-
CCN(CC(=O)Nc1ccc(C#N)cc1)CC(=O)Nc1ccc2c(c1)OCCO2	-	-	-	-	-	-
Cn1c(=O)[nH]c(=O)c2c1nc(N1CCc3ccccc3C1)n2CCSc1nc2ccccc2s1	-	-	-	-	-	-
CCS(=O)(=O)N1CCN(CC2CC3C=CC2C3)CC1 (centres undefined)	-	-	-	-	-	-
CN1C(=S)SC(C)(NO)C1(C)C (centres undefined)	-	-	26	-	-	-
S=C(NCc1ccccc1)Nc1ccc(Cl)cc1	-	-	-	-	-	-
O=C(c1ccc2c(c1)OCO2)C1CCCN(Cc2ccc(OC(F)F)cc2)C1 (centres undefined)	-	-	-	91	-	-
CC(C)CC(=O)N1CCC(N(CCc2ccccc2)Cc2ccccc2)CC1	-	-	-	56.9	-	-
Cc1ccc(N2C(=O)c3cccc4c(N)ccc(c34)C2=O)c2cccnc12	-	29	-	-	38	-
CCN(CCCNC(=O)C1CCN(S(=O)(=O)c2cnc[nH]2)CC1)c1cccc(C)c1	-	-	-	-	-	42
Cc1ccc(/C=C/C(=O)Nc2ccc(S(=O)(=O)Nc3ncccn3)cc2)cc1	-	-	-	-	-	26

Assay outcomes: PubChem, The Scripps Research Institute Molecular Screening Center
